{"data": "Results from different studies", "PTGS2": "Prostaglandin G/H synthase 2 (PTGS2, Homo sapiens, UniProt P35354)", "BRDT BD1": "Bromodomain testis-specific protein, BD1 (BRDT, Homo sapiens, UniProt Q58F21)", "DYRK3": "Dual specificity tyrosine-phosphorylation-regulated kinase 3 (DYRK3, Homo sapiens, UniProt O43781)", "note": "Compare with care: the assays were run in different laboratories."}
{"SMILES": "COc1ccc(-c2cc(=O)c3c(O)cc(O[C@@H]4O[C@H](CO)[C@@H](O)[C@H](O)[C@H]4O)cc3o2)cc1O", "target": "PTGS2", "test": "enzyme activity, inhibitor", "setting": "3.9 µg/mL", "quantity": "inhibition", "value": "100%"}
{"SMILES": "Cc1cc2c(cc1N1C(=O)c3cccc4c(Cl)ccc(c34)C1=O)n(C)c(=O)n2C", "target": "BRDT BD1", "test": "thermal stability, DSF", "setting": "10 µM", "quantity": "ΔTm", "value": "-1 °C"}
{"SMILES": "Oc1ccc(-c2nc(-c3ccncc3)c(-c3ccc(F)cc3)[nH]2)cc1", "target": "Transcription intermediary factor 1-beta (TRIM28, Homo sapiens, UniProt Q13263)", "test": "thermal stability, DSF", "setting": "10 µM", "quantity": "ΔTm", "value": "-0.03 °C"}
{"SMILES": "O=C(O)c1ccc(O)cc1", "target": "PTGS2", "test": "enzyme activity, inhibitor", "setting": "15.63 µg/mL", "quantity": "inhibition", "value": "100%"}
{"SMILES": "O=C(O)c1ccc2c(c1)nc(Nc1cccc(F)c1)c1ccncc12", "target": "DYRK3", "test": "enzyme activity, inhibitor, radiometric", "setting": "1 µM", "quantity": "remaining activity", "value": "0%"}
{"SMILES": "NS(=O)(=O)c1ccc(Nc2nc(-c3ccc(F)cc3)c3ccccc3n2)cc1", "target": "BRDT BD1", "test": "binding, competition with immobilised ligand", "setting": "1 µM", "quantity": "remaining binding", "value": "6%"}
{"SMILES": "O=C(O)c1ccc2c(c1)nc(Nc1cccc(F)c1)c1ncncc12", "target": "Homeodomain-interacting protein kinase 2 (HIPK2, Homo sapiens, UniProt Q9H2X6)", "test": "enzyme activity, inhibitor, radiometric", "setting": "1 µM", "quantity": "remaining activity", "value": "-1%"}
{"SMILES": "O=c1cc(-c2ccc(O)cc2)oc2cc(O)cc(O)c12", "target": "PTGS2", "test": "enzyme activity, inhibitor", "setting": "0.98 µg/mL", "quantity": "inhibition", "value": "28.2%"}
{"SMILES": "Cc1cnc(Nc2ccc(OCCN3CCCC3)cc2)nc1Nc1cccc(S(=O)(=O)NC(C)(C)C)c1", "target": "CREB-binding protein (CREBBP, Homo sapiens, UniProt Q92793)", "test": "thermal stability, DSF", "setting": "10 µM", "quantity": "ΔTm", "value": "2.06 °C"}
{"SMILES": "O=C(O)c1ccc2c(c1)nc(NCCc1ccccc1)c1ccncc12", "target": "DYRK3", "test": "enzyme activity, inhibitor, radiometric", "setting": "1 µM", "quantity": "remaining activity", "value": "3%"}
